Assay outcomes: PubChem, several laboratories
Glyco luc inh – blocks N-linked glycosylation in D54 reporter cells. D54 ERlucT glycosylation luciferase reporter, 24 h; percent of 100 nM tunicamycin response. reporter increase, % at 12.5 µM. actives 0.23% (n = 360,000). AID 588692;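 active = mean luciferase reporter signal, scaled so untreated is 0 and the glycosylation-blocking control 100, at or above a set limit in every replicate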;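 note: luciferase carries N-glycosylation sites so blocking glycosylation raises the light; 0% = median of neutral control wells and 100% = median of 100 nM tunicamycin wells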
T cell modulator – T cell immune modulators affecting CD8 T cell-vesicle binding | response (vesicle binding), % at 7 µM | 2C CD8+ T cell-vesicle binding, flow cytometry; hits give low values | actives 0.068% (n = 330,000);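 active = response, share of CD8 T cells binding vesicles, and their 90th percentile fluorescence all below set limits, cut at about 80% in these data, passing the limit was not always enough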;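 note: values below 100% mean blocked vesicle binding to the CD8+ T cells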
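System: murine 2C transgenic CD8+ T lymphocytes; also added: QL9-loaded Drosophila micro-vesicles; times: binding 1.5 h at 37 °C; measured by: flow cytometry, PE anti-B7-1 (FL2) versus Alexa647 anti-CD8 (FL8), PFA-fixed; control set: Peptide-free naked vesicles (low) and QL9 vesicles with 0.7% DMSO vehicle (high)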
ALR H2O2 inh – inhibitors of human sulfhydryl oxidase ALR; P55789; inhibition, % (test concentration not listed); actives 3.8% (n = 290,000); purified ALR, DTT oxidation, H2O2 HRP-luminol luminescence; AID 485317;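 active = mean replicate inhibition above about 79%, with every replicate also reaching it, limit read from the data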
Target sequence (P55789 whole entry, looked up): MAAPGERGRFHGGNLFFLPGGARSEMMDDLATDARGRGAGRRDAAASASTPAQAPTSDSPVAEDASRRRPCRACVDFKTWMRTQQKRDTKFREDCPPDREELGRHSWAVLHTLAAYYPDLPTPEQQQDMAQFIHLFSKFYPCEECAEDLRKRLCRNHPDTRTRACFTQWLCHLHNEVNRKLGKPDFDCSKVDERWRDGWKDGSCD
* = called active by the depositor. This is one part of a sample in which hits are shown more often than they occur.

`Cc1ccc(-n2c(O)c(/C=N/Nc3ccccc3)c(=O)[nH]c2=O)cc1C` gave T cell modulator 191.6 and ALR H2O2 inh 99.0*.
For Cc1ccc(-n2c(O)c(/C=N/N3CCCCCC3)c(=O)[nH]c2=O)cc1C the results were Glyco luc inh 7.3 and T cell modulator 359.6.
`COc1ccc(-n2nnnc2C(CCc2ccccc2)N2CCC3(CC2)C(=O)NCN3c2ccccc2)cc1` (configuration not stated) gave Glyco luc inh -4.9.
For CN=C(SCc1ccccc1)c1c(O)n(C)c(=O)n(C)c1=O the results were Glyco luc inh 0.7, T cell modulator 625.9 and ALR H2O2 inh 97.6*.
Screening Cc1ccc(-c2nc(CS(=O)CC(=O)N3CCC4(CC3)OCCO4)c(C)o2)cc1 (configuration not stated) returned Glyco luc inh 2.1, T cell modulator 351.5 and ALR H2O2 inh 99.2*.
`Cc1cccc(N/N=C/c2c(O)[nH]c(=S)[nH]c2=O)c1` gave Glyco luc inh 5.6 and ALR H2O2 inh 100.2*.
`COc1ccc(N/N=C/c2c(O)n(-c3cccc(C)c3)c(=O)[nH]c2=O)cc1` gave Glyco luc inh 1.5, T cell modulator 657.1 and ALR H2O2 inh 98.9*.
Cc1ccc(N2C(=O)NC(=O)/C(=C\C=C\c3ccco3)C2=O)cc1C was read as Glyco luc inh 47.2*, T cell modulator 543.7 and ALR H2O2 inh 96.4*.
For COc1cc(OC)c(OC)cc1CNCCc1ccc2c(c1)OCO2 the results were Glyco luc inh 2.0 and T cell modulator 176.0.
C/C(=N\Nc1ccccc1)c1c(O)n(C)c(=O)n(C)c1=O was read as Glyco luc inh 11.3, T cell modulator 289.1 and ALR H2O2 inh 99.2*.
Screening C[C@H](N)CN1CCc2ccc(Br)cc21 returned Glyco luc inh 1.2, T cell modulator 565.2 and ALR H2O2 inh 99.3*.
For CC(=O)NC(Cc1ccc(N(CCCl)CCCl)cc1)C(=O)NC(C(=O)O)C(C)C (configuration not stated) the results were Glyco luc inh -0.2, T cell modulator 270.6 and ALR H2O2 inh 1.7.
CSCCC(c1nnnn1Cc1ccccc1)N1CCC2(CC1)C(=O)NCN2c1ccccc1 (configuration not stated) was read as Glyco luc inh -1.1.
`CCOC(=O)CC(NC(=O)C(Cc1ccc(N(CCCl)CCCl)cc1)NC(C)=O)C(=O)OCC` (configuration not stated) gave Glyco luc inh -1.7, T cell modulator 32.7* and ALR H2O2 inh 24.1.
Fc1ccc(N2Cc3ccccc3-n3nncc3C2)cc1 was read as Glyco luc inh 0.9.
CCC(C)N1C(=O)/C(=C\c2cc3c4c(c2)CCCN4CCC3)C(=O)NC1=S (configuration not stated) was read as Glyco luc inh -1.9, T cell modulator 189.3 and ALR H2O2 inh 98.7*.
COc1ccc(N=Cc2c(O)n(-c3ccc(C)cc3)c(=O)[nH]c2=O)cc1 was read as Glyco luc inh 1.9, T cell modulator 251.7 and ALR H2O2 inh -4.9.
`CCCCCC1(C(C)C)C(=O)NC(=S)NC1=O` gave Glyco luc inh 0.4.
C/C(=N\NC(=O)c1ccccc1)c1c(O)n(C2CCCCC2)c(=O)[nH]c1=O was read as Glyco luc inh 0.9, T cell modulator 241.8 and ALR H2O2 inh 93.1*.
Screening Cc1cccc(-n2c(O)c(/C=N/NC(=O)c3ccncc3)c(=O)[nH]c2=O)c1 returned Glyco luc inh 0.7, T cell modulator 242.9 and ALR H2O2 inh -1.1.
For CC1(CCCc2ccc(N(CCCl)CCCl)cc2)NC(=O)NC1=O (configuration not stated) the results were Glyco luc inh -1.0.
For CN(C)c1ccc(C=C2C(=O)NC(=S)NC2=O)cc1 the results were Glyco luc inh 11.8.
`CC(Cc1ccccc1Sc1ccccc1)N(C)C` (configuration not stated) gave Glyco luc inh -0.8, T cell modulator inactive and ALR H2O2 inh -11.7.
Screening O=C1NC(=S)N(c2ccc(Cl)cc2)C(=O)/C1=C/N1CCN(C(=O)c2ccco2)CC1 returned Glyco luc inh 1.6, T cell modulator 369.3 and ALR H2O2 inh 96.6*.
For O=C1NC(=S)N(c2ccc(F)cc2)C(=O)/C1=C\c1ccoc1 the results were Glyco luc inh 1.8.
`COc1ccc(N/N=C/c2c(O)n(-c3ccc(C)c(C)c3)c(=O)[nH]c2=O)cc1` gave Glyco luc inh 4.1, T cell modulator 247.8 and ALR H2O2 inh 98.9*.
For COc1ccc(CCN(C)Cc2ccc(F)cc2F)cc1OC the results were Glyco luc inh 3.4, T cell modulator 571.2 and ALR H2O2 inh -23.6.
`O=C(O)Cn1cc(/C=C2\C(=O)NC(=O)N(c3ccc(Cl)cc3)C2=O)c2ccccc21` gave Glyco luc inh -0.9, T cell modulator 153.9 and ALR H2O2 inh 26.6.
CCN(CC)c1ccc(CN(C)CCc2ccc(OC)c(OC)c2)cc1 was read as Glyco luc inh -0.9, T cell modulator 212.0 and ALR H2O2 inh 99.2*.
For O=C(NCC1=C(c2cccc3ccccc23)C[C@@H]2CC[C@H]1N2Cc1ccco1)c1ccc([N+](=O)[O-])cc1 the results were Glyco luc inh -7.6.
For CCN(CC)c1ccc(C=C2C(=O)NC(=S)NC2=O)cc1 the results were Glyco luc inh 7.1, T cell modulator 71.5 and ALR H2O2 inh 99.4*.
Screening CC(CC(C)(C)N1CC1)=NNC(=O)Nc1cccc2ccccc12 returned Glyco luc inh -2.7.
Screening CCC(=NCCC(c1ccccc1)c1ccccc1)c1c(O)n(C)c(=O)n(C)c1=O returned Glyco luc inh -4.3, T cell modulator 298.9 and ALR H2O2 inh -4.2.
For O=C1NC(=O)N(Cc2ccco2)C(=O)/C1=C/C=C/c1ccco1 the results were Glyco luc inh 35.9*, T cell modulator 182.4 and ALR H2O2 inh 32.2.
Screening Cc1ccc(-c2ccc(=O)n(CC(=O)N3CCC4(CC3)OCCO4)n2)cc1 returned Glyco luc inh 0.6, T cell modulator 130.6 and ALR H2O2 inh -4.6.
For O=[N+]([O-])c1nccn1CC(O)CN1CC1 (configuration not stated) the results were Glyco luc inh -1.2.
`O=C1NC(=S)N(c2ccc(F)cc2)C(=O)/C1=C/c1ccco1` gave T cell modulator 271.0 and ALR H2O2 inh 92.6*.
`Cc1cccc(-n2c(O)c(/C=N/Nc3nc4c(c(=O)n(C)c(=O)n4C)n3C)c(=O)[nH]c2=S)c1` gave Glyco luc inh 2.2 and T cell modulator 220.2.
`Cc1ccc2c(C)cccc2c1` gave Glyco luc inh 0.8.
`COC(=O)C1=C(c2cc3ccccc3o2)C[C@@H]2CC[C@H]1N2C(=O)NC(C)C` gave Glyco luc inh -3.0, T cell modulator inactive and ALR H2O2 inh -1.4.
For CCC(C)N1C(=O)/C(=C\c2ccc(N3CCCCCC3)cc2)C(=O)NC1=S (configuration not stated) the results were Glyco luc inh 2.3, T cell modulator 161.0 and ALR H2O2 inh 9.1.
For COC(=O)C1=C(c2ccc(-c3ccccc3)c(F)c2)C[C@@H]2CC[C@H]1N2C(=O)N1CCOCC1 the results were Glyco luc inh -3.7, T cell modulator 174.4 and ALR H2O2 inh -6.4.
`CC(Cc1ccccc1Sc1ccc(O)cc1)N(C)C` (configuration not stated) gave Glyco luc inh -3.1, T cell modulator 223.5 and ALR H2O2 inh 99.0*.
